Experimental data from article PMC6982609 (Nature chemical biology, 2019).

Assays:
[1] = test system: TNBC cells; test: Growth inhibition of TNBC cells by EZH2 inhibitors; assay type: cell-based
[2] = test system: EZH2; details: read-out: IC50 for EZH2; cited from earlier work
[3] = test system: MDA-MB-231 cells; test: Live-cell imaging proliferation/cell death assay with ER-stress inducer; assay type: cell-based
Summary of the method: (§1)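 Cells (1 to 3 × 10^3 per well) were seeded in 96-well plates in duplicate and dosed at the indicated concentrations. Plates were imaged in an IncuCyte live-cell system inside a 37 °C, 5% CO2 incubator. Confluence was derived from phase-contrast images. For cell death, medium contained 1.5 μM DRAQ7, and red-fluorescent dead-cell counts were recorded by automated fluorescence microscopy.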

[4] = test system: MDA-MB-468 cells; test: as above; assay type: cell-based
Summary of the method: as §1

## COc1cc(C)[nH]c(=O)c1CNC(=O)c1c(C)n([C@H](C)C2CCN(CC(F)(F)F)CC2)c2ccccc12 [CPI-1205, (R)-N-((4-methoxy-6-methyl-2-oxo-1,2-dihydropyridin-3-yl)methyl)-2-methyl-1-(1-(1-(2,2,2-trifluoroethyl)piperidin-4-yl)ethyl)-1H-indole-3-carboxamide]
[1]
  growth inhibition and apoptosis induction in TNBC cells: failed to inhibit growth

## CC[C@H](C)n1cc(C)c2c(C(=O)NCc3c(C)cc(C)[nH]c3=O)cc(-c3ccc(N4CCNCC4)nc3)cc21 [GSK126]
[1]
  growth inhibition and apoptosis induction in TNBC cells: failed to inhibit growth

## CCCc1cc(C)[nH]c(=O)c1CNC(=O)c1cc(-c2ccc(N3CCN(C(=O)CCOCCOCCOCCOCCOCCOCCOCCOCCOCCOCCOCCOCCNC(=O)CCCC[C@@H]4SC[C@@H]5NC(=O)N[C@@H]54)CC3)nc2)cc2c1cnn2C(C)C [UNC2399]
[2]
  IC50: 17 nM

## tunicamycin
[3]
  induction of cell death: not in MDA-MB-231 cells
[4]
  induction of cell death: effectively induced cell death
